From PubChem
Compounds with a hit are over-represented: about 4.2% of the library has one in this group of screens.
M18AAP inhibitor = PfM18AAP enzyme inhibition; inhibition, % at 7.35 µM; recombinant PfM18AAP, H-Glu-NHMec fluorogenic cleavage; hit rate 1.2% among 290,000;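 active = inhibition above the campaign mean inhibition over all tested compounds plus 3 SD, cut at about 28% in these data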
AHR act = activators of human aryl hydrocarbon receptor | P35869 | AHR-responsive luciferase reporter cells, luminescence | activation, % at 5 µM | hit rate 2.5% among 320,000 | AID 2796; in the data active = activation above about 47%
SENP1 inh = blocks the human SENP1 SUMO protease catalytic domain; Q9P0U3; recombinant SENP1 catalytic domain, CyPet-SUMO1-YPet FRET cleavage; hit rate 0.21% among 360,000; inhibition, % at 10 µM;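 active = inhibition at least 30% at 10 µM, raw YFP signal under a set limit, fluorescence ratio 0.5 to 1.5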
Target sequence (Q9P0U3 419-644 limits assumed): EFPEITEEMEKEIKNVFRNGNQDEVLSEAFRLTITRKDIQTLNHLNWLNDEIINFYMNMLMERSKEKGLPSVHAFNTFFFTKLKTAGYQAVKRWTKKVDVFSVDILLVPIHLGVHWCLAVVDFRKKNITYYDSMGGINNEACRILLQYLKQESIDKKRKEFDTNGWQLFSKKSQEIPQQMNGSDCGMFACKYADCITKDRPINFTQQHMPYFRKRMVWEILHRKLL
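Material: hSENP1 catalytic domain, recombinant; medium: Tris pH 8 with BME, BSA, NP40 and catalase; compound: single concentration of 10 µM compound, 0.5% DMSO final; technique: FRET read of cyan and yellow fluorescence; timing: 50 min enzyme reaction, room temperature, light-protected; reagent: SFCypet-SUMO1-SFYpet substrate at 25 nM; control set: no-enzyme low, enzyme-DMSO high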
GAA850 FXN act = frataxin GAA850 promoter activation; HEK293 lucGAA850 FXN promoter luciferase reporter, 24 h; percent of 10 µM SAHA response; activation, % at 6 µM; hit rate 0.56% among 360,000; AID 540364;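 active = activation above the average of all compounds screened plus 3 SD, cutoff fixed separately per campaign, cut at about 7.5% in these data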
CTSL1 counter = counter-screen for PFM18AAP inhibitors: inhibitors of F. hepatica cathepsin L1 | recombinant F. hepatica cathepsin L1, Z-Leu-Arg-MCA fluorescence | inhibition, % at 5.96 µM | hit rate 0.49% among 300,000;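 active = inhibition above the mean of all tested compounds plus 3 SD, set per screening campaign, cut at about 17% in these data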
HDAC3 inh = inhibitors of human histone deacetylase 3 | O15379 | recombinant HDAC3, fluorogenic peptide/trypsin coupled, fluorescence | inhibition, % at 8.3 µM | hit rate 0.15% among 320,000 | AID 2718; in the data active = inhibition above about 26%, passing the limit was not always enough
Target sequence (O15379 whole entry, looked up): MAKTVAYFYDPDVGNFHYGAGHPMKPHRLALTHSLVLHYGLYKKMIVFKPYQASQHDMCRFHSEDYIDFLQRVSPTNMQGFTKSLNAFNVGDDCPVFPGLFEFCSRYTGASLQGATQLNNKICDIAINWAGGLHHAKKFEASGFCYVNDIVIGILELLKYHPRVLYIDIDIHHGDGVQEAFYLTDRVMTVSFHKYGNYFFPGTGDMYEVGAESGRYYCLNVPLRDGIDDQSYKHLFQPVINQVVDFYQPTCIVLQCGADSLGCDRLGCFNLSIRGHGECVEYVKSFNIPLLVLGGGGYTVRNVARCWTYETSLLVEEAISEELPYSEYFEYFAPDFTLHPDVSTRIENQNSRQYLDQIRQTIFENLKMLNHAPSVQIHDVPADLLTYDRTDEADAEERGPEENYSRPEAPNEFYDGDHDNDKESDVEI
Numbers stand for hits; 0 = inactive; ? = inconclusive; - = no result given.

SMILES	M18AAP inhibitor	AHR act	SENP1 inh	GAA850 FXN act	CTSL1 counter	HDAC3 inh
CCOc1ccc(NS(=O)(=O)c2cccs2)cc1S(=O)(=O)N1CCCC1	-	-	0	0	-	-
COc1ccc(C(=O)NC(=S)NCc2ccccc2)cc1	0	0	0	0	0	0
Cc1ccc(C(=O)N/C(=C\c2ccc(-c3cccc([N+](=O)[O-])c3)o2)C(=O)NC(C)(C)C)cc1	0	56	0	0	0	0
O=C1c2ccccc2C(=O)N1OCc1ccccc1	0	90	0	0	0	0
COc1ccc(OCc2cc(C(=O)N3CCCC(OC)C3)no2)c2ccccc12 (stereo unspecified)	0	0	0	0	0	0
Cc1ccc(/C=N/N2C(=O)c3ccccc3NC2c2ccc(C)cc2)cc1 (stereo unspecified)	0	50	0	0	0	0
COc1ccc(/C=C(/NC(=O)c2ccc(C)cc2)C(=O)NCc2ccncc2)cc1	0	0	0	0	21	0
CCOc1ccc(N2C(=O)CC(Sc3nc(C)cc(C)n3)C2=O)cc1 (stereo unspecified)	0	0	0	0	0	0
CN(C)CCOC(=O)NC12CC3CC(CC(C3)C1)C2	0	0	0	0	0	0
CC1CCN(C(=O)c2cc3ccccc3o2)CC1	0	0	0	0	0	0
O=[N+]([O-])c1ccc(N2CCN(Cc3ccccc3)CC2)c2c1no[n+]2[O-]	-	-	36	0	-	-
COc1cc(-c2noc(C)c2C(=O)NCCCn2ccnc2)cc(OC)c1OC	-	0	0	0	-	0
CCNCCNC(=O)c1c(O)c2cccc3c2n(c1=O)CCC3	0	59.6	0	0	0	0
CNC(=O)C1=C(C)Nc2nc3ccccc3n2C1c1ccc(F)cc1 (stereo unspecified)	0	0	0	0	0	0
CC(=O)c1c(C)[nH]c(C(=O)CSc2nnc(-c3cccs3)n2Cc2ccccc2)c1C	0	0	0	0	0	0
CCN(CC)C(=O)C1=C(C)N(Cc2ccc(C(C)(C)C)cc2)C(=O)C(CC(=O)NCc2ccco2)C1 (stereo unspecified)	-	-	0	0	-	-
c1ccc(Cn2c(Cn3c(-c4cnccn4)nc4ccccc43)nc3ccccc32)cc1	-	-	0	-	-	-
O=C(NC1CC1)C1=C[C@@H](c2ccc(C(F)(F)F)cc2)C[C@@H](OCCCCO)O1	-	0	0	0	0	0
CCOC(=O)c1c(C)[nH]c(C)c1C(=O)CSc1ncccn1	0	77.6	0	0	0	0
COc1ccc(/C=C(\C#N)C(=O)NC(C)c2ccccc2)cc1O (stereo unspecified)	0	0	0	0	0	0
COc1ccc(-n2c(COc3cccc4ccccc34)nnc2SCC#N)cc1	29.2	0	0	0	0	0
Clc1ccccc1-c1nnc(-c2ccccc2Cl)o1	0	0	0	0	0	0
COc1ccc(Cl)cc1-c1nc(SCC(=O)NCC2CCCO2)n[nH]1 (stereo unspecified)	-	0	0	0	-	0
CCOC(=O)c1sc(=NC(=O)c2c(F)cccc2F)n(C)c1C	0	0	0	0	18.4	0
COc1ccc(C2C(C#N)=C(C)NC3=C2C(=O)c2ccccc23)cc1 (stereo unspecified)	0	0	0	0	0	0
SMILES	M18AAP inhibitor	AHR act	SENP1 inh	GAA850 FXN act	CTSL1 counter	HDAC3 inh
COc1ccc(OCc2cc(C(=O)NC(C)Cc3cnccn3)no2)c(Cl)c1 (stereo unspecified)	0	0	0	0	0	0
O=C1Nc2ccccc2/C1=C/c1ccccc1Cl	0	59	0	0	0	0
NS(=O)(=O)c1ccc(CNC(=S)Nc2ccc(F)c(Cl)c2)cc1	0	0	0	0	0	?
COc1ccc(C)cc1NC(=O)C(=O)NCc1ccncc1	0	50	0	0	0	0
COC(=O)[C@@]12C[C@@H](CC(=O)NCC34CC5CC(CC(C5)C3)C4)C(=O)N(Cc3ccco3)C1=CCC(C)(C)C2	-	-	0	-	-	-
COC(=O)C1=C(C(=O)c2ccccc2)C(c2ccc(O)c(OC)c2)n2nnnc2N1 (stereo unspecified)	0	0	0	0	0	0
Clc1ccc(-c2nnc(-c3ccccc3Cl)o2)cc1	0	49	0	0	0	0
O=C(/C=C/c1cccc(F)c1)Nc1ccc(S(=O)(=O)Nc2ncccn2)cc1	0	54.0	0	0	0	0
O=C(Nc1ccccc1)C1Cc2c(-c3ccc4c(c3)OCO4)ccnc2O1 (stereo unspecified)	-	-	0	0	-	-
O=C(N/N=C/c1ccc(Cl)cc1)Nc1ccccc1	0	67.4	0	0	0	0
Cc1ccc2c(c1)=N/C(=N\c1[nH]c(O)c3ccccc13)N=2	-	-	0	0	-	-
Cc1cccc(-c2nc3ccccc3c(=O)[nH]2)c1	0	68.2	0	0	0	0
CC(=O)N1N=C2c3ccccc3CCC2C1c1cccs1 (stereo unspecified)	0	60	0	0	0	0
Cc1ccc(C)c2c(N)c3c(nc12)CCCCC3 (tested in a mixture with another compound)	0	47	0	0	0	0
CN1c2ccsc2/C(=N/Nc2ccccc2)CS1(=O)=O	0	74	0	0	0	0
Cc1ccccc1NC(=O)NCCc1nc2ccccc2[nH]1	0	0	0	0	0	0
Cc1sc2ncnc(N3CCN(Cc4ccccc4)CC3)c2c1-c1ccc(F)cc1	0	0	0	0	0	0
Cc1cccc(C(=O)NNC(=O)c2cc3cc4ccccc4nc3s2)c1	0	74	0	0	0	0
CCOc1ccc(N=Cc2ccc([N+](=O)[O-])cc2)c(O)c1	-	-	39.0	0	-	-
Cc1ccc(C(=O)Cn2c(=N)n(CCN3CCOCC3)c3ccccc32)cc1	-	0	0	0	-	0
Cc1nc(Nc2cccc(F)c2)c2oc3ccccc3c2n1	0	49	0	0	0	0
O=C(NCC(F)(F)F)c1[nH]c(C(F)(F)F)nc1-c1ccccc1	-	-	0	-	-	-
Cc1onc(-c2ccccc2)c1C(=O)NCc1ccc(Cl)cc1	0	-	0	0	-	0
O=C(CCC(=O)Nc1nnc(C2CCCCC2)s1)Nc1ccc(F)cc1	29	0	0	0	0	0
C=CCNc1ncnc2c1ncn2[C@H]1CN(CCOC)C[C@@H](CO)O1	-	-	0	0	-	-
O=C(CSc1c[nH]c2ccccc12)N1CCCc2ccccc21	0	0	0	0	0	0
CCOc1cccc(C(=O)Nc2cccc(C(=O)NCC(C)C)c2)c1	0	71	0	0	0	0
NC(=S)N=Nc1ccc(NN=C(N)N)cc1	66.6	0	0	0	45.9	0
C#CCOCCOCCOCCNc1nc(N2CCN(C(=O)CCCCCCCCCCNC(=O)[C@@H](CCSC)n3cc(CCO)nn3)CC2)nc(N2CCN(C(=O)CCCCCCCCCCNC(=O)[C@H](CCCN=C(N)N)n3cc(C[C@@H](C)CC)nn3)CC2)n1	-	0	0	0	0	69.2
CCc1nc2c(sc3nc4c(cc32)COC(C)(C)C4)c(=O)n1Cc1ccco1	0	53	0	0	0	0
